Active and inactive are the calls of the source. The calls are words filed in the database; no cut-off is given here.
Assays:
[1] = biological target: Hydroxycarboxylic acid receptor 1 (Homo sapiens, UniProt Q9BXC0); assay: Agonist activity at human recombinant GPR81 transfected in african green monkey COS-7 cells after 20 mins by [35S]GTPgammaS binding assay; format: functional, cell-based
Method in brief: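 hGPR81 agonism measured by GTPγS binding, run as in an earlier cited report; EC50 values are the mean of at least two determinations with standard deviation.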

[2] = test system: Mus musculus; assay: Antilipolytic activity in DIO C57B16/J mouse assessed as reduction in nonesterified free fatty acid cholesterol level at 30 mg/kg, po after 30 mins by enzymatic assay; format: functional, organism-based; parameters: dose 30 mg/kg
Method in brief: (§1)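 Acute oral dosing at 30, 100 or 300 mg/kg in C57Bl6/J mice fed high-fat chow for 10 weeks (DIO) and fasted overnight. Nonesterified free fatty acid cholesterol (NEFAc) served as the lipolysis marker. Niacin 30 was a reference arm, and groups were compared with vehicle (P < 0.05, P < 0.01).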

[3] = Half life in C57B16/J mouse at 30 mg/kg, po; format: ADME, organism-based; parameters: dose 30 mg/kg, route oral; settings: in vivo
Method in brief: (§2)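 Mice received single oral doses of 30 or 100 mg/kg. Exposure was followed over time to derive tmax, AUCinf, Cmax (ng/mL, converted to μM) and t1/2.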

[4] = test system: Mus musculus; assay: Antilipolytic activity in DIO C57B16/J mouse assessed as reduction in nonesterified free fatty acid cholesterol level at 100 mg/kg, po after 30 mins by enzymatic assay; format: functional, organism-based; parameters: dose 100 mg/kg; method in brief: as §1
[5] = AUC (0 to infinity) in C57B16/J mouse at 100 mg/kg, po; format: ADME, organism-based; parameters: time infinity, dose 100 mg/kg, route oral; settings: plasma; method in brief: as §2
[6] = Cmax in C57B16/J mouse at 100 mg/kg, po; format: ADME, organism-based; parameters: dose 100 mg/kg, route oral; settings: in vivo; method in brief: as §2
[7] = Agonist activity at hamster GPR81; format: functional, Cricetinae
[8] = biological target: T1, Protein Gpr81 (Rattus norvegicus, UniProt G3V906); assay: Agonist activity at rat GPR81; format: functional
T1 sequence (G3V906 whole entry): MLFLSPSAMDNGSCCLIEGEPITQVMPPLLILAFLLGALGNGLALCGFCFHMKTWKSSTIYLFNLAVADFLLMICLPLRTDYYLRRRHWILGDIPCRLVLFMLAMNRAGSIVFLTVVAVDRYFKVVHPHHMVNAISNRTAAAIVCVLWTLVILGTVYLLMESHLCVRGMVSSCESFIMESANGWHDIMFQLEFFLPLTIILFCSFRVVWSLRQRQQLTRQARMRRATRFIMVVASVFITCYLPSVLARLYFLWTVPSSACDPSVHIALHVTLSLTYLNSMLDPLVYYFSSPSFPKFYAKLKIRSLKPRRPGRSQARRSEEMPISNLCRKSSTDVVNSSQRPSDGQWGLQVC

[9] = Tmax in C57B16/J mouse at 100 mg/kg, po; format: ADME, organism-based; parameters: dose 100 mg/kg, route oral; settings: in vivo; method in brief: as §2
[10] = Tmax in C57B16/J mouse at 30 mg/kg, po; format: ADME, organism-based; parameters: dose 30 mg/kg, route oral; settings: in vivo; method in brief: as §2
[11] = biological target: T2, Hydroxycarboxylic acid receptor 1 (Mus musculus, UniProt Q8C131); assay: Agonist activity at mouse GPR81; format: functional
T2 sequence (Q8C131 whole entry): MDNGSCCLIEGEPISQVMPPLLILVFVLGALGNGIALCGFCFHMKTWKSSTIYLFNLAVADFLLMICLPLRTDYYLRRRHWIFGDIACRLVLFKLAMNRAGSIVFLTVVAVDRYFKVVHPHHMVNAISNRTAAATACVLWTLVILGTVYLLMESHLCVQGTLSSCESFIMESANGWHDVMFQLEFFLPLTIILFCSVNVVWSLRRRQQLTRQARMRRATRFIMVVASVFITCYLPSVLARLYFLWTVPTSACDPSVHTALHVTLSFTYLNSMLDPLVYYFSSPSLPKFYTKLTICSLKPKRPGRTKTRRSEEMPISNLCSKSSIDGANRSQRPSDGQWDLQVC

[12] = Cmax in C57B16/J mouse at 30 mg/kg, po; format: ADME, organism-based; parameters: dose 30 mg/kg, route oral; settings: in vivo; method in brief: as §2
[13] = Half life in C57B16/J mouse at 100 mg/kg, po; format: ADME, organism-based; parameters: dose 100 mg/kg, route oral; settings: in vivo; method in brief: as §2
[14] = test system: Mus musculus; assay: Antilipolytic activity in DIO C57B16/J mouse assessed as reduction in nonesterified free fatty acid cholesterol level at 300 mg/kg, po after 30 mins by enzymatic assay; format: functional, organism-based; parameters: dose 300 mg/kg; method in brief: as §1
[15] = AUC (0 to infinity) in C57B16/J mouse at 30 mg/kg, po; format: ADME, organism-based; parameters: dose 30 mg/kg, route oral, time infinity; settings: plasma; method in brief: as §2
[16] = biological target: G-protein coupled receptor 81 (Canis lupus familiaris, UniProt B9UM26); assay: Agonist activity at dog GPR81; format: functional
Chain of G-protein coupled receptor 81 (Canis lupus familiaris, UniProt B9UM26) (B9UM26 whole entry): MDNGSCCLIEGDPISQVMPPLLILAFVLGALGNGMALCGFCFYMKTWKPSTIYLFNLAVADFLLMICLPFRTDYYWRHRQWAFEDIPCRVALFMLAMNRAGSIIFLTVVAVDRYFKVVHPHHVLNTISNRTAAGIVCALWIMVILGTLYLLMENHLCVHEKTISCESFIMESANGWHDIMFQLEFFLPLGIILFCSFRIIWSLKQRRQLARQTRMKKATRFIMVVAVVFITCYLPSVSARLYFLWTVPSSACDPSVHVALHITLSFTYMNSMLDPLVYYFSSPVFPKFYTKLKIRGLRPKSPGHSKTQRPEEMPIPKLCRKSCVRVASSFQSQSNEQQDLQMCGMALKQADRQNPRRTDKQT

[17] = biological target: G-protein coupled receptor 81 (Macaca mulatta, UniProt B9UM29); assay: Agonist activity at monkey GPR81; format: functional
Chain of G-protein coupled receptor 81 (Macaca mulatta, UniProt B9UM29) (B9UM29 whole entry): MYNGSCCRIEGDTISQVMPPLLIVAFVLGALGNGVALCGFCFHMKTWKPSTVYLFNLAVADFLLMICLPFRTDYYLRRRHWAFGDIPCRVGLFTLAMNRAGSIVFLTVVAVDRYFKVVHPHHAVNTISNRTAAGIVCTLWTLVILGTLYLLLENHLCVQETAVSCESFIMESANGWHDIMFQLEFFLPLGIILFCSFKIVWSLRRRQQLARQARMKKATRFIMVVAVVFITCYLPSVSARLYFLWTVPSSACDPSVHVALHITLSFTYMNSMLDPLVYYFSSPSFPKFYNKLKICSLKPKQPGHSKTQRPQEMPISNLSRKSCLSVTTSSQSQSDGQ

Chain of Hydroxycarboxylic acid receptor 1 (Homo sapiens, UniProt Q9BXC0) (Q9BXC0 whole entry): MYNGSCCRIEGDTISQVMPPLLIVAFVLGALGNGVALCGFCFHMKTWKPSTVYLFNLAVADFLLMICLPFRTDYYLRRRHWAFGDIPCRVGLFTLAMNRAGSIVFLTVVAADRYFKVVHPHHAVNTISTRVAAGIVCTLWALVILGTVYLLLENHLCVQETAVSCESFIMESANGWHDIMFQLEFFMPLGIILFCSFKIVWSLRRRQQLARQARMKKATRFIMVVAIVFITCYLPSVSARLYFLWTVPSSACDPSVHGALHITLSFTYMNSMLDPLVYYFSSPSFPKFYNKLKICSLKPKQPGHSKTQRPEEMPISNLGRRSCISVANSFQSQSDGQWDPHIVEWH

SMILES | EC50 [1] | other results
O=P(O)(O)c1cc(O)cc(O)c1 | > 1000 µM | –
O=C(O)c1cncc(O)c1 | > 1000 µM | –
O=C(O)c1cccnc1 | – | Activity [2]: Active
Oc1cc(O)cc(-c2nnn[nH]2)c1 | > 1000 µM | –
CP(=O)(O)c1cc(O)cc(O)c1 | > 1000 µM | –
CC(C)(C)c1cc(O)cc(C(=O)O)c1 | > 1000 µM | –
N#Cc1cc(O)cc(C(=O)O)c1 | > 1000 µM | –
O=C(O)c1cc(O)c[n+]([O-])c1 | > 1000 µM | –
OB(O)c1cccc(O)c1 | > 1000 µM | –
O=C(O)c1cc(O)cc(-c2ccccc2)c1 | > 1000 µM | –
COc1cc(O)cc(C(=O)O)c1 | > 1000 µM | –

The next lines start with results.

EC50 [1] | SMILES | other results
129 µM | O=C(O)c1cc(O)cc(Br)c1 | –
377 µM | O=C(O)c1cc(O)cc(O)c1 [3,5-DIHYDROXYBENZOIC ACID] | –
184 µM | O=C(O)c1cccc(O)c1 [3-HYDROXYBENZOIC ACID] | –
> 1000 µM | O=C(O)c1cc(O)cc(C(F)(F)F)c1 | –
38 µM | O=C(O)c1cc(O)cc(F)c1 | –
16 µM | O=C(O)c1cc(O)cc(Cl)c1 | half-life [3]: 88.2 min; Activity [4]: Active; AUC(0-inf) [5]: 51300 ng·h/mL; Cmax [6]: 342 µM; EC50 [7]: 27 µM; EC50 [8]: 7 µM; Tmax [9]: 30 min; Tmax [10]: 30 min; EC50 [11]: 22 µM; Cmax [12]: 67.2 µM; half-life [13]: 66 min; Activity [14]: Active; AUC(0-inf) [15]: 9360 ng·h/mL; EC50 [16]: 67 µM; EC50 [17]: 17 µM; Activity [2]: Active
42 µM | Cc1cc(O)cc(C(=O)O)c1 | –

Source: ChEMBL document CHEMBL2146390, “Identification of Hydroxybenzoic Acids as Selective Lactate Receptor (GPR81) Agonists with Antilipolytic Effects” (ACS Med Chem Lett, 2012)
